Reference: ChEMBL document CHEMBL4699517 (Bioorg Med Chem Lett, 2020)
The source made the active and inactive calls. No cut-off for these calls is given here.

How the values were obtained:
[1] = Toxicity in NOD/SCID mouse assessed as animal survival at 5 mg/kg, ip dosed 3 times per week and measured after 24 days of treatment; format: organism-based; conditions: in vivo, time 24 day
Summary of the method: (§1)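 Six-week-old male NOD/SCID mice, 4 per group, received 5 mg/kg IP every other day, three times per week. Animals were monitored throughout dosing and euthanized after 24 days of treatment. Survival over the dosing period was plotted as a survival curve.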

[2] = Toxicity in NOD/SCID mouse assessed as animal survival at 10 mg/kg, ip dosed 3 times per week and measured after 24 days of treatment; format: organism-based; conditions: in vivo, time 24 day
[3] = target: Phosphatidylinositol 4,5-bisphosphate 3-kinase catalytic subunit gamma isoform (Homo sapiens) (UniProt P48736); assay: Inhibition of PI3Kgamma in human Raji cells assessed as inhibition of cell viability at 100 nM after 72 hrs by CellTiter-Glo luminescence assay; format: cell-based
Sequence of Phosphatidylinositol 4,5-bisphosphate 3-kinase catalytic subunit gamma isoform (Homo sapiens) (P48736 whole entry, looked up, canonical isoform): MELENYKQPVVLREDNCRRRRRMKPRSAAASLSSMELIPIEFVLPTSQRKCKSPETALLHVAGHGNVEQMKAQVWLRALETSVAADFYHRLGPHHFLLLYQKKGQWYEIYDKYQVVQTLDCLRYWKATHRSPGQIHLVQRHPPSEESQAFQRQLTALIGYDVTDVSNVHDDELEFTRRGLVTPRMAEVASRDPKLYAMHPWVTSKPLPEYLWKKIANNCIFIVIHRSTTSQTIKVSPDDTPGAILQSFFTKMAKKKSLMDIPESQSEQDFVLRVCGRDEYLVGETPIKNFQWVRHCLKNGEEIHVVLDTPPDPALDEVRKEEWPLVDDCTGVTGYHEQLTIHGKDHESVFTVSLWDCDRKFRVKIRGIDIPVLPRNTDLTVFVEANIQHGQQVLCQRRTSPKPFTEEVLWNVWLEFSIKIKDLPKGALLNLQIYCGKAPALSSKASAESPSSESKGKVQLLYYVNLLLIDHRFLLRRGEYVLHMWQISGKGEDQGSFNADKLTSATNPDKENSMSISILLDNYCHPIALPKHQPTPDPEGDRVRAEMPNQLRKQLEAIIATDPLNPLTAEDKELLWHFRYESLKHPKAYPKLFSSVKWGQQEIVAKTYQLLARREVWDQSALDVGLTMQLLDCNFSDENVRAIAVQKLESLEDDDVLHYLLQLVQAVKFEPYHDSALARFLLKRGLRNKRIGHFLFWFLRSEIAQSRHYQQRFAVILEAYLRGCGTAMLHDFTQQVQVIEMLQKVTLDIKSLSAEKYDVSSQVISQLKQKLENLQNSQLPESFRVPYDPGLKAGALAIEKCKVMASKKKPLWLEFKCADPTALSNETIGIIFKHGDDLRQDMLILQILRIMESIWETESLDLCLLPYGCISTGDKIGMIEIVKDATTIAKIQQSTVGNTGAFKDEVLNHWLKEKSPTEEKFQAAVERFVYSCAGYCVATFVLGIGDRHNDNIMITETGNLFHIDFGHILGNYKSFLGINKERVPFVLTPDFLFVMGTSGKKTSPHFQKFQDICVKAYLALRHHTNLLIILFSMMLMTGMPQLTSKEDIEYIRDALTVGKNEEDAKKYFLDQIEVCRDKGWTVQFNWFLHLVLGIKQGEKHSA

[4] = Toxicity in NOD/SCID mouse assessed as animal survival at 5 to 10 mg/kg, ip dosed 3 times per week and measured at >3 weeks of treatment; format: organism-based; conditions: in vivo, 504 h, dose 5-10 mg/kg
[5] = target: Phosphatidylinositol 4,5-bisphosphate 3-kinase catalytic subunit gamma isoform (Homo sapiens) (UniProt P48736); assay: Inhibition of PI3Kgamma in human RPMI-8226 cells assessed as inhibition of cell viability at 100 nM after 72 hrs by CellTiter-Glo luminescent assay; format: cell-based
[6] = target: Phosphatidylinositol 4,5-bisphosphate 3-kinase catalytic subunit gamma isoform (Homo sapiens) (UniProt P48736); assay: Inhibition of PI3Kgamma in human SUDHL-10 cells assessed as inhibition of cell viability at 100 nM after 72 hrs by CellTiter-Glo luminescent assay; format: cell-based; conditions: SU-DHL-10
[7] = target: Phosphatidylinositol 4,5-bisphosphate 3-kinase catalytic subunit gamma isoform (Homo sapiens) (UniProt P48736); assay: Inhibition of PI3Kgamma in human MOLT-4 cells assessed as inhibition of cell viability at 100 nM after 72 hrs by CellTiter-Glo luminescent assay; format: cell-based
[8] = target: Phosphatidylinositol 4,5-bisphosphate 3-kinase catalytic subunit gamma isoform (Homo sapiens) (UniProt P48736); assay: Inhibition of PI3Kgamma in human LCL-1 cells assessed as inhibition of cell viability at 100 nM after 72 hrs by CellTiter-Glo luminescent assay; format: cell-based
[9] = target: Phosphatidylinositol 4,5-bisphosphate 3-kinase catalytic subunit gamma isoform (Homo sapiens) (UniProt P48736); assay: Inhibition of PI3Kgamma in human SUDHL-6 cells assessed as inhibition of cell viability at 100 nM after 72 hrs by CellTiter-Glo luminescent assay; format: cell-based; conditions: SU-DHL-6
[10] = Toxicity in NOD/SCID mouse assessed as animal death rate at 5 mg/kg, ip dosed 3 times per week and measured after 24 days of treatment; format: organism-based; conditions: in vivo, time 24 day, read-out: Activity; summary of the method: as §1

Structure (SMILES)	survival at 576 h [1] [%]	survival at 576 h [2] [%]	inhibition [3]	Activity [4]	inhibition [5]	inhibition [6]	inhibition [7]	inhibition [8]	inhibition [9]	mortality at 576 h [10] [%]
COC(=O)[C@@]12OC[C@]34[C@H]([C@@H](O)[C@@H]1O)[C@@]1(C)CC(=O)C(OC(=O)CNC(=O)OC(C)(C)C)=C(C)[C@@H]1C[C@H]3OC(=O)[C@H](OC(=O)C=C(C)C)[C@@H]24	50	0	Active	–	–	–	–	–	–	–
COC(=O)[C@@]12OC[C@]34[C@H]([C@@H](O)[C@@H]1O)[C@@]1(C)CC(=O)C(OC(=O)C[C@H](C)N)=C(C)[C@@H]1C[C@H]3OC(=O)[C@H](OC(=O)C=C(C)C)[C@@H]24	100	–	Active	Non-Toxic	–	–	–	–	–	–
COC(=O)[C@@]12OC[C@]34[C@H]([C@@H](O)[C@@H]1O)[C@@]1(C)CC(=O)C(OC(=O)[C@@H](C)N)=C(C)[C@@H]1C[C@H]3OC(=O)[C@H](OC(=O)C=C(C)C)[C@@H]24	–	–	Active	–	Active	Active	Active	Active	Active	–
COC(=O)[C@@]12OC[C@]34[C@H]([C@@H](O)[C@@H]1O)[C@@]1(C)CC(=O)C(O)=C(C)[C@@H]1C[C@H]3OC(=O)[C@H](OC(=O)C=C(C)C)[C@@H]24	75	25	Active	–	Active	Active	Active	Active	Active	25
